{"source": "ChEMBL document CHEMBL4513216", "about": "“Probing the Open Global Health Chemical Diversity Library for Multistage-Active Starting Points for Next-Generation Antimalarials” (ACS Infect Dis, 2020)", "assay": "Toxicity liver stage against HepG2, at 10uM", "format": "cell-based", "design": "test concentration 10 uM, cell line HepG2-A16-CD81EGFP", "conditions": "human, HepG2-A16-CD81EGFP cells; read-out: INHIBITION", "how_it_was_run": "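Uninfected HepG2-A16-CD81EGFP cells, 3 × 10^3 per well, 1536-well, plated on prespotted compound at 10 μM final, parasite-free screening media added to match infected plates; puromycin 10 μM positive, DMSO 0.5% negative; run in parallel with 48 h PbLuc assay at 37 °C, 5% CO2; viability by CellTiter-Glo luminescence, normalized to controls.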", "data": [{"smiles": "CCCc1ncc(C(=O)c2ccc(OC)cc2)n1C", "values": [{"measurement": "cytotoxicity at 10 µM", "value": 22.3, "unit": "%"}]}, {"smiles": "COCC(=O)NC[C@H]1C[C@@H]2CCN1C[C@@H]2CN1CCc2ccccc21", "values": [{"measurement": "cytotoxicity at 10 µM", "value": 3.29, "unit": "%"}]}, {"smiles": "CC(=O)N1CCC(N2C[C@@H](F)[C@@H](OCc3nc4ncccc4[nH]3)C2)CC1", "values": [{"measurement": "cytotoxicity at 10 µM", "value": 6.1, "unit": "%"}]}, {"smiles": "COc1ccc2[nH]c(C[C@@H]3C[C@@H](C(C)C)[C@H](CN(C)C)C=C3C)nc2c1", "values": [{"measurement": "cytotoxicity at 10 µM", "value": -0.626, "unit": "%"}]}, {"smiles": "CC1(CO)COC(Cc2ccc(Cl)cc2)=N1", "note": "(centres undefined)", "values": [{"measurement": "cytotoxicity at 10 µM", "value": 12.6, "unit": "%"}]}, {"smiles": "CC1=Nc2c(c(=O)[nH]n2C2CCOCC2)C(c2cccc(O)c2)S1", "note": "(centres undefined)", "values": [{"measurement": "cytotoxicity at 10 µM", "value": -6.81, "unit": "%"}]}, {"smiles": "O=C(Cc1cccc(F)c1)N1C[C@H]2CN(Cc3cccnc3)C[C@H]2C1", "values": [{"measurement": "cytotoxicity at 10 µM", "value": 0.0515, "unit": "%"}]}, {"smiles": "CCN1C(=O)CCC12CCCN(CCc1ccccc1)C2", "note": "(centres undefined)", "values": [{"measurement": "cytotoxicity at 10 µM", "value": -0.449, "unit": "%"}]}, {"smiles": "CC(C)NC(=O)[C@H]1CCS(=O)(=O)[C@@H]2CN(c3ncccn3)C[C@H]12", "values": [{"measurement": "cytotoxicity at 10 µM", "value": -123, "unit": "%"}]}, {"smiles": "CC(=O)N1CCc2nc3sc(C(N)=O)c(N)c3c(C(F)(F)F)c2C1", "values": [{"measurement": "cytotoxicity at 10 µM", "value": 6.28, "unit": "%"}]}, {"smiles": "CC(=O)c1cccc(-n2nc(C(C)=O)c(C(C)=O)c2C)c1", "values": [{"measurement": "cytotoxicity at 10 µM", "value": 4.45, "unit": "%"}]}, {"smiles": "COc1ncccc1C(=O)Nc1nc2c(s1)CN(S(=O)(=O)C1CC1)CC2", "values": [{"measurement": "cytotoxicity at 10 µM", "value": -9.04, "unit": "%"}]}, {"smiles": "COc1ccccc1S(=O)(=O)N1CCC(Oc2cccnn2)CC1", "values": [{"measurement": "cytotoxicity at 10 µM", "value": -7.33, "unit": "%"}]}, {"smiles": "CCC(=O)N1CCC2(CC1)COc1ccccc1S(=O)(=O)N(C)C2", "values": [{"measurement": "cytotoxicity at 10 µM", "value": -6.71, "unit": "%"}]}, {"smiles": "Cc1noc(C2CCC3(CCN(C(=O)C4=CCCCC4)CC3)O2)n1", "note": "(centres undefined)", "values": [{"measurement": "cytotoxicity at 10 µM", "value": -7.36, "unit": "%"}]}, {"smiles": "COCCN1CCN(C(=O)C2CC=CC2)Cc2cccnc21", "values": [{"measurement": "cytotoxicity at 10 µM", "value": -11.1, "unit": "%"}]}, {"smiles": "c1cnc(N2C[C@H]3CCN(c4cccnc4)C[C@H]3C2)nc1", "values": [{"measurement": "cytotoxicity at 10 µM", "value": -14.7, "unit": "%"}]}, {"smiles": "O=C(NCC1CC1)C1CN(C(=O)c2cccnc2)CC12CCOCC2", "note": "(centres undefined)", "values": [{"measurement": "cytotoxicity at 10 µM", "value": 3.25, "unit": "%"}]}, {"smiles": "CCn1cc(NS(=O)(=O)c2ccc(Br)s2)c(C(=O)NCC(C)C)n1", "values": [{"measurement": "cytotoxicity at 10 µM", "value": 6.86, "unit": "%"}]}, {"smiles": "CCn1cc(Br)c(C(=O)NCc2cccnc2)n1", "values": [{"measurement": "cytotoxicity at 10 µM", "value": -10.1, "unit": "%"}]}, {"smiles": "O=C(c1ccc2c(c1)CCCC2)N1CCn2ncnc2C1", "values": [{"measurement": "cytotoxicity at 10 µM", "value": -4.9, "unit": "%"}]}, {"smiles": "Cc1nccn1[C@@H]1CC[C@@H](N(C)S(=O)(=O)c2ccccc2F)[C@H]1O", "values": [{"measurement": "cytotoxicity at 10 µM", "value": 1.17, "unit": "%"}]}, {"smiles": "Cc1c[nH]c(C2CCCN2C(=O)CCc2c(C)n[nH]c2C)n1", "note": "(centres undefined)", "values": [{"measurement": "cytotoxicity at 10 µM", "value": -1.4, "unit": "%"}]}, {"smiles": "NC(=O)c1cc(CC2CCCN(Cc3cnccn3)CC2)ncn1", "note": "(centres undefined)", "values": [{"measurement": "cytotoxicity at 10 µM", "value": -3.97, "unit": "%"}]}, {"smiles": "CN1CCOC(c2cncc(CCC(N)=O)n2)C1", "note": "(centres undefined)", "values": [{"measurement": "cytotoxicity at 10 µM", "value": -2.86, "unit": "%"}]}, {"smiles": "O=C(Cc1cccc(O)c1)N1CCCC(O)(CN2CCCC2)CC1", "note": "(centres undefined)", "values": [{"measurement": "cytotoxicity at 10 µM", "value": -4.68, "unit": "%"}]}, {"smiles": "Cc1cc(O)nc(C2CCCN(CCO)C2)n1", "note": "(centres undefined)", "values": [{"measurement": "cytotoxicity at 10 µM", "value": -14.6, "unit": "%"}]}, {"smiles": "CC1(C(=O)NC2CCCC2)CCCN(c2ncccn2)C1", "note": "(centres undefined)", "values": [{"measurement": "cytotoxicity at 10 µM", "value": -27.3, "unit": "%"}]}, {"smiles": "CCS(=O)(=O)N1CCCC(c2ccnc(N(C)C)c2)C1", "note": "(centres undefined)", "values": [{"measurement": "cytotoxicity at 10 µM", "value": -5.16, "unit": "%"}]}, {"smiles": "CC(C)(C)C(=O)Nc1cnn(-c2ccccc2S(C)(=O)=O)c1", "values": [{"measurement": "cytotoxicity at 10 µM", "value": 3.65, "unit": "%"}]}, {"smiles": "COc1ccccc1OCCNC(=O)NCc1nc(C)no1", "values": [{"measurement": "cytotoxicity at 10 µM", "value": 6.67, "unit": "%"}]}, {"smiles": "CCc1cnc(CN(C)C2CCN(c3sccc3C#N)C2=O)s1", "note": "(centres undefined)", "values": [{"measurement": "cytotoxicity at 10 µM", "value": 8.32, "unit": "%"}]}, {"smiles": "COc1cccc(OC)c1CC(=O)NC(C#N)c1ccsc1", "note": "(centres undefined)", "values": [{"measurement": "cytotoxicity at 10 µM", "value": 14.9, "unit": "%"}]}, {"smiles": "CCn1c(C)cc(C(=O)N2CCC(Nc3cccnn3)CC2)c1C", "values": [{"measurement": "cytotoxicity at 10 µM", "value": 4.71, "unit": "%"}]}, {"smiles": "Cc1nc(N2CCN(C(=O)CC3CCCC3)CC2)c2cnn(C)c2n1", "values": [{"measurement": "cytotoxicity at 10 µM", "value": 6.24, "unit": "%"}]}, {"smiles": "CCOCCC1(CNC(=O)c2ccsc2)CCC1", "values": [{"measurement": "cytotoxicity at 10 µM", "value": 7.92, "unit": "%"}]}, {"smiles": "COc1ncccc1CNC(=O)N1CCC(CNC(C)=O)CC1", "values": [{"measurement": "cytotoxicity at 10 µM", "value": 3.4, "unit": "%"}]}, {"smiles": "Cc1nnc(CN2CCC(c3nc4cc(Cl)ccc4o3)CC2)n1C", "values": [{"measurement": "cytotoxicity at 10 µM", "value": -3.49, "unit": "%"}]}, {"smiles": "Cc1c(C(=O)NCCCC(N)=O)sc2ccc(F)cc12", "values": [{"measurement": "cytotoxicity at 10 µM", "value": 14.6, "unit": "%"}]}, {"smiles": "OCC1(NCc2cnc(-c3cccs3)s2)CCOCC1", "values": [{"measurement": "cytotoxicity at 10 µM", "value": -1.99, "unit": "%"}]}, {"smiles": "CN(Cc1cnn(C)c1)C(=O)c1ccc(=O)n(Cc2ccccc2)n1", "values": [{"measurement": "cytotoxicity at 10 µM", "value": -134, "unit": "%"}]}, {"smiles": "CCOc1ncccc1C(=O)N1CCCC(n2nc(C)cc2C)C1", "note": "(centres undefined)", "values": [{"measurement": "cytotoxicity at 10 µM", "value": -5.54, "unit": "%"}]}, {"smiles": "NC(=O)N1CC(OCc2cccc3ccccc23)C1", "values": [{"measurement": "cytotoxicity at 10 µM", "value": -0.396, "unit": "%"}]}, {"smiles": "CCN(C)c1ccc(CNC(=O)c2ccc(NC(N)=O)cc2)cc1F", "values": [{"measurement": "cytotoxicity at 10 µM", "value": 7.52, "unit": "%"}]}, {"smiles": "CCN1CCN(S(=O)(=O)c2c[nH]c(C(C)C)n2)c2ccccc21", "values": [{"measurement": "cytotoxicity at 10 µM", "value": 4.65, "unit": "%"}]}, {"smiles": "CC(C)(C(N)=O)S(=O)(=O)c1ccc(Br)cc1", "values": [{"measurement": "cytotoxicity at 10 µM", "value": 4.4, "unit": "%"}]}, {"smiles": "N#Cc1cccnc1NCc1cccnc1N1CCC(C(N)=O)CC1", "values": [{"measurement": "cytotoxicity at 10 µM", "value": -0.179, "unit": "%"}]}, {"smiles": "CN(CCOc1cccc(CN)c1)C1CCOCC1", "values": [{"measurement": "cytotoxicity at 10 µM", "value": -1.35, "unit": "%"}]}, {"smiles": "O=C(NCC(O)c1ccc(F)c(F)c1)c1cccnc1OCC(F)(F)F", "note": "(centres undefined)", "values": [{"measurement": "cytotoxicity at 10 µM", "value": -10.2, "unit": "%"}]}, {"smiles": "O=C(CCc1nccs1)N1CCCC(N2CCNC2=O)C1", "note": "(centres undefined)", "values": [{"measurement": "cytotoxicity at 10 µM", "value": -18.3, "unit": "%"}]}, {"smiles": "CCN(Cc1cccnc1)CC1CCCO1", "note": "(centres undefined)", "values": [{"measurement": "cytotoxicity at 10 µM", "value": -10.7, "unit": "%"}]}, {"smiles": "O=C(c1ccnnc1)N1CCc2onc(Cn3cccn3)c2C1", "values": [{"measurement": "cytotoxicity at 10 µM", "value": 0.529, "unit": "%"}]}, {"smiles": "Cc1ccc(CN2CCCn3c(nc(Cn4ccnc4)cc3=O)C2)s1", "values": [{"measurement": "cytotoxicity at 10 µM", "value": 4.24, "unit": "%"}]}, {"smiles": "c1ccc(-c2cc(CN3C[C@H]4CC[C@H]3C4)on2)cc1", "values": [{"measurement": "cytotoxicity at 10 µM", "value": -5.33, "unit": "%"}]}]}
